High-throughput results (PubChem)
Cl transport mod: modulates chloride dependent transport by human KCC2 | actives 2.2% (n = 190,000) | Q9H2X9 | KCC2 cells, thallium flux FluoZin-2 fluorescence | AID 1456 | B-score of Tl+ flux slope (higher = more flux/activation; lower = inhibition) at 10 µM;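 active means thallium flux slope and its plate-corrected score both differing from the plate sample mean at a set confidence after two filtering rounds, in either direction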;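 further: slope of fluorescence scaled to starting intensity during 10 to 20 s after thallium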
KCNQ1 inh: inhibitors of human KCNQ1 potassium channel | B-score at 10 µM | actives 1.3% (n = 310,000) | P51787 | CHO-K1 KCNQ1, FluxOR thallium flux fluorescence; stronger effect = higher value;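 active means compounds whose thallium flux B-score, printed positive for inhibition, exceeds three library SD while starting fluorescence stays within three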;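 further: channel opened by potassium depolarization with thallium stimulus after 20 min compound exposure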
KCNK9 block: blocks the human KCNK9 two-pore domain potassium channel | AID 488922 | HEK293 KCNK9, FluxOR thallium flux fluorescence; stronger effect = lower value | actives 1.2% (n = 310,000) | B-score at 10 µM | Q9NPC2;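 active means ratio B-score over 3 SD below the library mean, with starting fluorescence within 5 SD of its mean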;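 further: negative B-score means less thallium flux so channel inhibition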
KCNK3 block: human KCNK3 channel inhibition, primary screen. O14649. CHO-KCNK3 thallium flux, FluxOR fluorescence; stronger effect = lower value. B-score at 10 µM. actives 0.84% (n = 340,000);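 active means B-score under library mean minus 4 SD, starting fluorescence ratio at most library mean plus 5 SD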;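 further: more negative B-score means stronger inhibition of thallium flux through KCNK3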
hERG protect: compounds protecting human hERG from proarrhythmic drug block; CHO-hERG, FluxOR thallium flux, dofetilide IC70 present; activation (rescue from dofetilide block), less the hit threshold, % at 10 µM; actives 0.51% (n = 310,000); AID 1511;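 active means activation above the mean of controls blocked by dofetilide plus 5 SD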;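 further: thallium influx through hERG after potassium depolarization seen as dye fluorescence rise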
Target sequence (Q12809 whole entry, looked up): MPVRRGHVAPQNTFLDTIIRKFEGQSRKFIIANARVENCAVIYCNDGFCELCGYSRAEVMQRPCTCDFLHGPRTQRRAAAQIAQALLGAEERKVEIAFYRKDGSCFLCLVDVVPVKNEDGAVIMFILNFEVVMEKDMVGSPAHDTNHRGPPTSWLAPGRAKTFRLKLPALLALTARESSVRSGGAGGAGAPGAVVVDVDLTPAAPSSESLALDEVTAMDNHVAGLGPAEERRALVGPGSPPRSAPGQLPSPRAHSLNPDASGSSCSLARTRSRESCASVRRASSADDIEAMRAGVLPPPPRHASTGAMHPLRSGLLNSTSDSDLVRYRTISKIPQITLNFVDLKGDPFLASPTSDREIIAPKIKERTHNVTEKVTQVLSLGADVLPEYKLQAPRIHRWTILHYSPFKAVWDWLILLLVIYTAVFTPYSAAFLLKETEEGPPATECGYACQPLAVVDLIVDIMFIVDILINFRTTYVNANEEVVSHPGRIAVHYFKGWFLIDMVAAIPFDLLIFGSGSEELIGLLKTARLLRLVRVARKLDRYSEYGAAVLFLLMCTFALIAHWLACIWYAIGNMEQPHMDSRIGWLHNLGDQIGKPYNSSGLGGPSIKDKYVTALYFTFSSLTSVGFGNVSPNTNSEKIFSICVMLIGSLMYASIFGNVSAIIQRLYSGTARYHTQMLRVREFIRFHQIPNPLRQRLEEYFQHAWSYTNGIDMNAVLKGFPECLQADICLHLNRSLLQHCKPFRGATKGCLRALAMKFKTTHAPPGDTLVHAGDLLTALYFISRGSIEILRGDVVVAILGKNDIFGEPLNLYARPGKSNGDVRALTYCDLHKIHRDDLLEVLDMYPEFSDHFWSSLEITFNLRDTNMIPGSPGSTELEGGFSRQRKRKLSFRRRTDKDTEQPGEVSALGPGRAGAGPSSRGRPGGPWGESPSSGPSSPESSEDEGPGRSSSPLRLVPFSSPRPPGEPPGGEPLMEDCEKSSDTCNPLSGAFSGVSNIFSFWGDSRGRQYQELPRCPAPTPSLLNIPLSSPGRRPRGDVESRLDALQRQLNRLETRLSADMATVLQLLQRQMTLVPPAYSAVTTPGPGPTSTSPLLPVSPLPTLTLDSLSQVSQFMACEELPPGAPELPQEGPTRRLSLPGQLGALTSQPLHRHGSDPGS
KCNQ1 pot: potentiates or activates the human KCNQ1 potassium channel | CHO-K1 KCNQ1, thallium flux FluxOR fluorescence; stronger effect = higher value | B-score at 10 µM | actives 0.35% (n = 310,000);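 active means fluorescence ratio B-score, a plate-corrected score, at least three library SD, with initial intensity B-score within 5 SD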
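Material: CHO-K1 cells stably expressing KCNQ1. Medium: assay buffer for compound exposure, DMSO matched across wells. Reagent: K+/Tl+ depolarizing stimulus. Compound dosing: single-concentration screen. Times: 37 °C overnight plating, 90-min dark dye load, 20-min compound pretreatment. Technique: FluxOR Tl+ flux fluorescence.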
* hit, by the source's call. Shown are actives, neighbours in structure and some others; about 4.1% of the full set was active somewhere.

Results for COc1ccc(OCC(=O)NC2CCSc3ccccc32)cc1 (stereo not given) ?
KCNK3 block: inactive

What do the screens show for `CCN(Cc1ccncc1)C(=O)c1ccc(Br)o1`?
KCNQ1 inh: inactive; KCNK9 block: inactive; KCNK3 block: inactive; hERG protect: -7; KCNQ1 pot: inactive

How did Cc1ccc(C(=O)Nc2nc(-c3ccco3)c(-c3ccco3)s2)o1 do in these assays?
KCNK3 block: -11*

What do the screens show for `CCCC(=O)n1nc(-c2ccc(C)cc2)nc1NCc1ccco1`?
Cl transport mod: -1.1; KCNQ1 inh: inactive; KCNK9 block: inactive; KCNK3 block: inactive; hERG protect: -13; KCNQ1 pot: 10*

Results for O=C(Cn1cnc2scc(-c3ccc(F)cc3)c2c1=O)NCC(c1ccco1)N1CCCC1 (stereo not given) ?
KCNK3 block: inactive

How did COC(=O)Cn1c2c(c3cc(C)ccc31)CCCC2NC(C)c1ccccc1 (stereo not given) do in these assays?
Cl transport mod: 1.4; KCNQ1 inh: inactive; KCNK9 block: inactive; KCNK3 block: inactive; hERG protect: 4.9*; KCNQ1 pot: inactive

How did CCOC(=O)/C(=C/C=C/c1ccccc1)NC(=O)c1ccccc1 do in these assays?
Cl transport mod: -1.9; KCNQ1 inh: inactive; KCNK9 block: -7.4*; KCNK3 block: inactive; hERG protect: -13; KCNQ1 pot: inactive

Results for Cc1cc(NC(=O)CSc2ccc3nnc(-c4ccc(F)cc4)n3n2)no1 ?
Cl transport mod: -0.14; KCNQ1 inh: inactive; KCNK9 block: inactive; KCNK3 block: inactive; hERG protect: -5; KCNQ1 pot: inactive

Results for CC(C)C(=O)Nc1ccc2c(c1)Cc1cc(NC(=O)C(C)C)ccc1-2 ?
KCNQ1 inh: inactive; KCNK9 block: inactive; KCNK3 block: inactive; hERG protect: 6.0*; KCNQ1 pot: inactive

What do the screens show for `COc1ccc(/C=C(\C#N)C(=O)OCC(=O)Nc2ccc(C(C)(C)C)cc2)cc1`?
Cl transport mod: 0.43; KCNQ1 inh: 7*; KCNK9 block: inactive; KCNK3 block: inactive; hERG protect: -14; KCNQ1 pot: inactive

How did O=C(Oc1c(Br)cc(C(=S)N2CCOCC2)cc1Br)c1ccc(Cl)cc1 do in these assays?
Cl transport mod: -0.79; KCNQ1 inh: inactive; KCNK9 block: inactive; KCNK3 block: inactive; hERG protect: 2; KCNQ1 pot: inactive

What do the screens show for `O=C(Nc1ccc(Cl)cc1)c1cccs1`?
Cl transport mod: -0.37; KCNQ1 inh: inactive; KCNK9 block: -7.2*; KCNK3 block: inactive; hERG protect: -14; KCNQ1 pot: inactive

What do the screens show for `COCCCn1c(O)c(/C=C2\N=C(C#N)C(=Nc3ccc(C)cc3)O2)sc1=S`?
Cl transport mod: 0.3; KCNQ1 inh: 12*; KCNK9 block: inactive; KCNK3 block: inactive; hERG protect: -23; KCNQ1 pot: inactive

How did COc1ccc(NC(=S)N/N=C/c2cccn2Cc2ccccc2F)cc1 do in these assays?
Cl transport mod: 0.99; KCNQ1 inh: inactive; KCNK9 block: inactive; KCNK3 block: inactive; hERG protect: -6; KCNQ1 pot: inactive

Results for CC(=O)Oc1c(S(=O)(=O)c2ccccc2)c(C)nn1C(C)(C)C ?
KCNQ1 inh: inactive; KCNK9 block: inactive; KCNK3 block: inactive; hERG protect: -9; KCNQ1 pot: inactive

How did O=C(COC(=O)Cc1ccc(S(=O)(=O)N2CCOCC2)s1)Nc1ccccc1Cl do in these assays?
KCNK3 block: inactive

How did Cc1cccc(C)c1NC(=O)CNC(=O)c1ccncc1 do in these assays?
KCNQ1 inh: inactive; KCNK9 block: inactive; KCNK3 block: inactive; hERG protect: -13; KCNQ1 pot: inactive

What do the screens show for `CCC1Oc2ccccc2N(CC(=O)NCCN2C(C)CCCC2C)C1=O` (stereo not given)?
Cl transport mod: 0.016; KCNQ1 inh: inactive; KCNK9 block: inactive; KCNK3 block: inactive; hERG protect: 7.2*; KCNQ1 pot: inactive

What do the screens show for `O=C(Nc1nc2cc3c(cc2s1)OCO3)c1ccco1`?
Cl transport mod: 0.78; KCNQ1 inh: inactive; KCNK9 block: inactive; KCNK3 block: inactive; hERG protect: -7; KCNQ1 pot: inactive

How did CC(C)n1c(-c2ccc(C(C)(C)C)cc2)n[nH]c1=S do in these assays?
Cl transport mod: 37*; KCNQ1 inh: inactive; KCNK9 block: inactive; KCNK3 block: inactive; hERG protect: -12; KCNQ1 pot: inactive

How did COc1ccc(CN2CCN(c3nc4ccccc4s3)CC2)cc1 do in these assays?
KCNQ1 inh: inactive; KCNK9 block: inactive; KCNK3 block: inactive; hERG protect: -10; KCNQ1 pot: inactive

What do the screens show for `CSc1nc(-c2ccccc2)nc(NC(=O)c2ccccc2)c1C(C)=O`?
Cl transport mod: -0.65; KCNQ1 inh: inactive; KCNK9 block: inactive; KCNK3 block: inactive; hERG protect: -12; KCNQ1 pot: inactive

How did Cc1sc2c(c1C)c(=O)n(-c1ccc(F)cc1)c(=O)n2CC(=O)NCc1ccco1 do in these assays?
KCNK3 block: inactive

Results for COc1ccc(C2(C)CC(C)(C)Nc3ccccc32)cc1 (stereo not given) ?
KCNQ1 inh: inactive; KCNK9 block: inactive; KCNK3 block: inactive; hERG protect: -12; KCNQ1 pot: 8*

How did COC(=O)[C@@H](Cc1ccccc1)NC(=O)[C@H]1CCC(=O)N1C(=O)OCc1ccccc1 do in these assays?
KCNQ1 inh: inactive; KCNK9 block: inactive; KCNK3 block: inactive; hERG protect: -6; KCNQ1 pot: inactive

How did N#Cc1c2c(c(-c3ccccc3Cl)[nH]c1=S)CCCC2 do in these assays?
Cl transport mod: 40*; KCNK3 block: inactive

What do the screens show for `CC1CN(C(=O)COc2ccc3ccccc3c2)CC(C)O1` (stereo not given)?
KCNK3 block: inactive

Results for COc1ccc(NC(=O)CSc2nc3nc(C)cc(C)c3c(=O)[nH]2)cc1OC ?
KCNK3 block: inactive

Results for CCCNC(=O)N(C)c1nncnc1C(=O)NC ?
Cl transport mod: 0.56; KCNQ1 inh: inactive; KCNK9 block: inactive; KCNK3 block: inactive; hERG protect: 11*; KCNQ1 pot: inactive

What do the screens show for `CC1CCCN(S(=O)(=O)c2ccc(C(=O)NC(C)c3ccccc3)cc2)C1` (stereo not given)?
KCNK3 block: inactive

What do the screens show for `c1ccc2c(c1)Nc1cc3ccccc3cc1O2`?
KCNK3 block: inactive
